Reference: ChEMBL document CHEMBL1122814, “Selective thromboxane synthetase inhibitors. 1. 1-[(Aryloxy)alkyl]-1H-imidazoles” (J Med Chem, 1985)

The molecules below were run against T1, 11-beta-hydroxylase (Cytochrome P450 11B1, mitochondrial) (Rattus norvegicus, UniProt P15393) (assay: Inhibition of rat adrenal 11-beta-hydroxylase at 10e-5 M). Conditions: rat adrenal 11-beta-hydroxylase (adrenal enzyme preparation).
T1 sequence (P15393 whole entry): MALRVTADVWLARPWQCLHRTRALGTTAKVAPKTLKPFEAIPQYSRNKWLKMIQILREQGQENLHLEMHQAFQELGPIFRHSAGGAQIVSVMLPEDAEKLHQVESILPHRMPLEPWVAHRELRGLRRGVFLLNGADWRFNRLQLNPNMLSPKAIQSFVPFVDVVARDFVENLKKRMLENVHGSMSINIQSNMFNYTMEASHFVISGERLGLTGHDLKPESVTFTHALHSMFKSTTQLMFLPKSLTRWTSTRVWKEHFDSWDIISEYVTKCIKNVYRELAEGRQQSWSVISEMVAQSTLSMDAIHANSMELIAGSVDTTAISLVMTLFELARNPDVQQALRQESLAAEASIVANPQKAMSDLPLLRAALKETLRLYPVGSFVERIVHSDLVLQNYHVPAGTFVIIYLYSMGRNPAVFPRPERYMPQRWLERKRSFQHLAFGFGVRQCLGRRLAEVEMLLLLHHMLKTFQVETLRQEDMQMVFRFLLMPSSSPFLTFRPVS
Outline: (§1)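 Washed adrenal mitochondria from three male Charles River rats, used within 30 min. Incubated at 37 °C, pH 7.4 (HEPES/sucrose/MgCl2/KH2PO4/malate) with 50 μM [14C]-11-deoxycorticosterone and test drug, 5-min preincubation then 10 min with mitochondria. Extracted into CH2Cl2. Substrate and corticosterone separated by silica TLC and counted by scintillation.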

Compound	inhibition at 0.0001 M
c1ccc(OCCn2ccnc2)cc1	72%

What follows are molecules tested against T2, Thromboxane-A synthase (Homo sapiens, UniProt P24557) (assay: Inhibitory activity against thromboxane A2 synthetase). Conditions: not given.
T2 sequence (P24557 whole entry): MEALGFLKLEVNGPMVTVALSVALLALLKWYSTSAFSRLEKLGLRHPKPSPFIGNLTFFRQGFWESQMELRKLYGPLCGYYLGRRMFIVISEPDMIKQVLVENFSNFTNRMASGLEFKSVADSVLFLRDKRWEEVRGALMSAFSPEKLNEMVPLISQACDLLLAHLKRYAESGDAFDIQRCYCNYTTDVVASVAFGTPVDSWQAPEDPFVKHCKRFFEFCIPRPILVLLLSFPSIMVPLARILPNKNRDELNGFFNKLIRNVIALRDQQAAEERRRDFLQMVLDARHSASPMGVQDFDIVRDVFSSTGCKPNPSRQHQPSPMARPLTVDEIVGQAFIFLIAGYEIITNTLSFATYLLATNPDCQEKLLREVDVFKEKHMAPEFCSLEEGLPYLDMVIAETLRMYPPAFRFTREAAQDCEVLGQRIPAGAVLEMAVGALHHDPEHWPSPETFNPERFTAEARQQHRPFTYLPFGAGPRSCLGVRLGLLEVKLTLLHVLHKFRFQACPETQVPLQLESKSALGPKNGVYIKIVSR
Outline: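 Human platelet microsomes, cyclooxygenase inactivated with 30 μM indomethacin (30 min, 0 °C). Compound preincubated 2 min on ice, pH 7.8 phosphate. Then 1 min on ice with freshly made PGH2 (from 0.1 mM arachidonic acid and ram seminal vesicle microsomes). Stopped with EtOH. TxB2 measured by RIA in triplicate; dose-response curves over several concentrations.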

Compound	IC50
O=C(O)c1ccc(OCCCn2ccnc2)cc1	27 nM
NC(=O)COc1ccc(OCCn2ccnc2)cc1	850 nM
CN(C)C(=O)c1ccc(OCCn2ccnc2)cc1	1100 nM
CC(=O)NC(=O)c1ccc(OCCn2ccnc2)cc1	630 nM
O=C(O)Cc1ccccc1OCCn1ccnc1	> 10000 nM
O=[N+]([O-])c1ccc(OCCn2ccnc2)cc1	> 50000 nM
CNC(=O)c1ccc(OCCn2ccnc2)cc1	860 nM
O=C(O)COc1ccc(OCCn2ccnc2)cc1	95 nM
c1cn(CCOc2ccc(-c3nnn[nH]3)cc2)cn1	15 nM
c1ccc(OCCn2ccnc2)cc1	660 nM
O=C(O)Cc1ccc(OCCn2ccnc2)cc1	32 nM
Nc1ccc(OCCn2ccnc2)cc1	> 50000 nM
O=C(O)c1cccc(OCCn2ccnc2)c1	530 nM
NC(=O)Nc1ccc(OCCn2ccnc2)cc1	840 nM
CC(C)c1[nH]c2ccccc2c1Cn1ccnc1	15 nM
NC(=O)Cc1ccc(OCCn2ccnc2)cc1	1800 nM

Compound	IC50
NC(=O)c1ccccc1OCCn1ccnc1	22000 nM
c1c[nH]cn1 [IMIDAZOLE]	670000 nM
CCOC(=O)Cc1ccccc1OCCn1ccnc1	2000 nM
COc1ccc2c(c1)c(CC(=O)O)c(C)n2C(=O)c1ccc(Cl)cc1 [INDOMETHACIN]	> 100000 nM
CC(=O)Nc1ccc(OCCn2ccnc2)cc1	4000 nM
N#Cc1ccc(OCCn2ccnc2)cc1	13000 nM
NS(=O)(=O)c1ccc(OCCn2ccnc2)cc1	> 50000 nM
CCOC(=O)c1ccc(OCCCn2ccnc2)cc1	3000 nM
CCOC(=O)Cc1ccc(OCCn2ccnc2)cc1	2900 nM
O=C(NC(=O)c1ccc(OCCn2ccnc2)cc1)c1ccccc1	180 nM
CCOC(=O)COc1ccc(OCCn2ccnc2)cc1	610 nM
O=C(O)c1ccccc1OCCn1ccnc1	> 10000 nM
NC(=O)c1ccc(OCCn2ccnc2)cc1	56 nM
CCOC(=O)c1ccccc1OCCn1ccnc1	4400 nM
N#Cc1cccc(OCCn2ccnc2)c1	3500 nM

What follows are molecules tested against T3, Cytochrome P450 11B1, mitochondrial (Rattus norvegicus, UniProt P15393) (assay: Inhibition of rat adrenal 11-beta-hydroxylase). Conditions: not given.
T3 sequence (P15393 whole entry): T1 sequence (P15393 whole entry)
Outline: as §1

Compound	IC50
NC(=O)COc1ccc(OCCn2ccnc2)cc1	> 100000 nM
O=C(O)COc1ccc(OCCn2ccnc2)cc1	> 100000 nM
O=C(O)c1cccc(OCCn2ccnc2)c1	> 100000 nM
O=C(O)c1ccc(OCCn2ccnc2)cc1 [DAZOXIBEN]	> 100000 nM
CC(C)c1[nH]c2ccccc2c1Cn1ccnc1	2000 nM
NC(=O)c1ccc(OCCn2ccnc2)cc1	10000 nM
